Measurements reported in the RNAGym collection of RNA variant scans (doi:10.1126/science.aae0568).
Fewer inactive variants are shown than the library holds.

B1: tRNA (parent)
chain: GUUCCGUUGGCGUAAUGGUAACGCGUCUCCCUCCUAAGGAGAAGACUGCGGGUUCGAGUCCCGUACGGAACG

Variants of: B1
Test: yeast fitness relative to wild type (ratio to wild type); higher = fitter; tRNA-Arg(CCU), competitive growth, 37 C, YPD
Procedure, shortened: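 A pool of Saccharomyces cerevisiae strains, each with a tRNA-Arg(CCU) gene variant at the native genomic locus, was competed in YPD at 37°C for 24 hours across six parallel replicates. The variants had been chemically synthesised at a 3% per-site mutation rate over 69 sites, and gene amplicons before and after competition were read by 100-nucleotide paired-end sequencing. Darwinian fitness relative to wild type rested on changes in genotype frequencies. Genotypes required ≥ 100 starting reads, and estimates < 0.5 were set to 0.5.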

Going from GUUCCGUUGGCGUAAUGGUAACUCGUCUCCCUCCUAAGGAGAAGACUGCGGGUUCGAGUCCCCUACGGAACG to GUUCCGUUGGCGUAAUGGUAACCCGUCUCCCUCCUAAGGAGAAGACUGCGCGUUCGAGUCCCGUACGGAACG, the yeast fitness falls from 0.623 to at most 0.5.

Compared with GUUCCGUUGGCGUAAUGGUAACCCGUCUCCGUCCUAAGGAGAAGACUGCGGGUUCGAGUACCGUACGGAUCG, GUUCCGUUGGCGUAAUGGUAACCCGUCUCCCUCCUAAGGACAAGACUGUGGGUUCGAGUCCCGUACGGAACG is lower in yeast fitness: 0.554 for the first, at most 0.5 for the second.

First: GUUCCGUUGGCGUAAUGGUAACCCGUCUCCCUCCUAAGGAGCCGACUGCGGGUUCGAGUCCCGUACGGAACG
Second: GUUCCGUUGGCGUAAUGGUAACACAUCUCCUUCCUAAGGAGAAGACUGCGGGUUCGAGUCCCGUACGGAACG
The yeast fitness of the first is lower: 0.575 for the first, 0.652 for the second.

First: GUUCCGUUGGCGUAAUGGUAACCCGUCUCCCUCCUAAGGAGGAGACUGCGGGUUCGAGUCCCGUACGGGCCG
Second: GUUCCGUUGGCGUAAUGGUAACCCGUCUCCCUCCUGAGGAGAAGACUGCGGGUUCGAGUCCCGUACGGAACG
The yeast fitness of the first is lower: at most 0.5 for the first, 0.625 for the second.

GUUCCGUUGGCGUAAUGGUAACCCGUCUCCCUCCUCAGGAGAAGACUGCGGGUUCGAGUCCCGUACGGAACG and GUUCCGUUGGCGUAAUGGUAACCCGUCUCCCACCUAAGGAGAAGACUGCGGGUUCGAGUCUCGUACGGAACG cannot be ordered by yeast fitness: at most 0.5 for the first, at most 0.5 for the second.

Compared with GUUCCGUUGGCGUAAUGGUAACCCGUCUCGCUCCUAAGGAGAAGAUUGCGGGUUCGAGUCCCGUGCGGAUCG, GUUCCGUUGGCGUAAUGGUAACCCGUCUCCCUUCUAAGGAGAAGACUGCGGGUUCGAGUCCCGUACGGAACG is lower in yeast fitness: 0.63 for the first, 0.544 for the second.

Going from GUUCCGUUGGCGUAAUGGUAACACGUCUCCCUCCUAAGGAGAAGACUGAGGGUUCGAGCCCUGUUCGGACCG to GUUCCGUUGGCGUAAUGGUAACACGUCUCCCUCCUAAGGAGAAGACUGCGGGUACGAGUCCCGUACAGAACG, the yeast fitness falls from 0.524 to at most 0.5.

Compared with GUUCCGUUGGCGUAAUGGUAACCCGUCGCCCUCCUAAGGAGCAGACUGCGGCUUCGAGUCCCGUACGGAACG, GUUCCGUUGGCGUAAUGGUAACCCGUCUCCCUCCUAAGGAGAAGACUGCGGGUUCGAGUCCCGUACGGAUCG is higher in yeast fitness: at most 0.5 for the first, 0.717 for the second.

Going from GUUCCGUUGGCGUAAUGGUAACCCGUGUCCCUCCUAAGGAGAAGACUGCGGGUUCGAGUCUCGUACGGAACG to GUUCCGUUGGCGUAAUGGUAACCCGUCUCCCUCUUAAGGAGAAGACAGCGGGUUCGACUCCCGUACUGAACG, the yeast fitness rises from at most 0.5 to 0.533.

Compared with GUUCCGUUGGCGUAAUGGUAACACGUCUCCCUCCUAAGGAGAAGAUUGCGGGUUCGAGUCCCGUACGGAACG, GUUCCGUUGGCGUAAUGGUAACACGUCUCCCUCCUAAGGAGAAGACUGCGGAUUCGAGUCCCGUACGGAACG is lower in yeast fitness: 0.646 for the first, 0.546 for the second.

Going from GUUCCGUUGGCGUAAUGGUAACCUGUCUCCCUCCUAAGGAGAAGAUCGCGGGUUCGAGUCCCGUACGGAACG to GUUCCGUUGGCGUAAUGGUAACCCGUCUCCCUCCUAAGCAGAAGACUGCAGGUUCGAGUCCCGUACGCAACG, the yeast fitness falls from 0.684 to at most 0.5.

GUUCCGUUGGCGUAAUGGUAACCCGUCUCACUCCUAAGGAGAAGACUGCGGGUUCGAGUCCCGCACGGAACG and GUUCCGUUGGCGUAAUGGUAACACGUCUCCUUCCUAAGGAGAAGACUGCGGGUUCGUGUCCCGUACGGAACG cannot be ordered by yeast fitness: at most 0.5 for the first, at most 0.5 for the second.

GUUCCGUUGGCGUAAUGGUAACCCGUCUCCCUCCUAAGGAGAAGACUGCGGGUCCGAGUCCCGUAUGGAACG and GUUCCGUUGGCGUAAUGGUAACUCGUCUCCCUCCUAAGGAGAAGACUGGGGGUUCGAGUCCCGUACGGAUCG cannot be ordered by yeast fitness: at most 0.5 for the first, at most 0.5 for the second.

First: GUUCCGUUGGCGUAAUGGUAACCCGUCUCCCUGCUAAGGAGUAGACUGCGGGUUCGAGUCCCGUACGGAACG
Second: GUUCCGUUGGCGUAAUGGUAACACGUCUCCAUCCUAAGGAGAAGACUGCGGGUUCGAGUCCCGUACGGCACG
The yeast fitness of the first is higher: 0.556 for the first, at most 0.5 for the second.

Compared with GUUCCGUUGGCGUAAUGGUAACCCGUCUCCCUCCUAAGGAGAAGACUGAGGGUUCGAGCCCCGUACGGGACG, GUUCCGUUGGCGUAAUGGUAACCCGUCUGCCUCCUAAGGAGAUGACUGCAGGUUCGAGUCCCGUCCGGAACG is higher in yeast fitness: at most 0.5 for the first, 0.542 for the second.

Compared with GUUCCGUUGGCGUAAUGGUAACACGUCUCCCUCCUAAGGAGAAGACCGCGGGUUUGAGUCCCGUACGGCACG, GUUCCGUUGGCGUAAUGGUAACCCGUCUCCCUCCUAAGCAGAAGACUGCGGGUUCGAGUCCCGUACGGAACG is higher in yeast fitness: at most 0.5 for the first, 0.53 for the second.

Compared with GUUCCGUUGGCGUAAUGGUAACCCGUCUCGCUCCUAAGCAGAAGACUGCGGGUUCGAGUCCCGUACGGAACG, GUUCCGUUGGCGUAAUGGUAACUCGUCUCCCUCCUAAGGAGAUGACUGCGGGUUGGAGUCCCGUACGGAACG is lower in yeast fitness: 0.501 for the first, at most 0.5 for the second.

Compared with GUUCCGUUGGCGUAAUGGUAACACGUCUCCCUCCUAAGCAGAAGACUGCGGGUUCGAGUCCCGUACGGAACG, GUUCCGUUGGCGUAAUGGUAACCCGUCUCCCUCCUAAGGAGUAGACUGCGGGUUCGAGUCCCGUACGGAACG is lower in yeast fitness: 0.752 for the first, 0.65 for the second.

First: GUUCCGUUGGCGUAAUGGUAACACGUCUCUCUCCCAAGGAGAAGACUCCGGGUUCGAGACCCGUAUGGAACG
Second: GUUCCGUUGGCGUAAUGGUAACACGUCUCCCUCCUAAGGAGAAGACUGCGGGUUCGAGUCCUGUCCGGAACG
The yeast fitness of the first is lower: 0.526 for the first, 0.582 for the second.
